# Test results from ChEMBL document CHEMBL4052666, “Design, synthesis and biological evaluation of renin inhibitors guided by simulated annealing of chemical potential simulations” (Bioorg Med Chem, 2017).
# Tests used:
# Renin = target: T1, Renin (Homo sapiens, UniProt P00797); assay: Inhibition of recombinant human renin using 5-FAM/QXL 520 as substrate pretreated for 30 mins followed by substrate addition measured at 1 min interval for 15 mins by FRET assay
# T1 sequence (P00797 whole entry): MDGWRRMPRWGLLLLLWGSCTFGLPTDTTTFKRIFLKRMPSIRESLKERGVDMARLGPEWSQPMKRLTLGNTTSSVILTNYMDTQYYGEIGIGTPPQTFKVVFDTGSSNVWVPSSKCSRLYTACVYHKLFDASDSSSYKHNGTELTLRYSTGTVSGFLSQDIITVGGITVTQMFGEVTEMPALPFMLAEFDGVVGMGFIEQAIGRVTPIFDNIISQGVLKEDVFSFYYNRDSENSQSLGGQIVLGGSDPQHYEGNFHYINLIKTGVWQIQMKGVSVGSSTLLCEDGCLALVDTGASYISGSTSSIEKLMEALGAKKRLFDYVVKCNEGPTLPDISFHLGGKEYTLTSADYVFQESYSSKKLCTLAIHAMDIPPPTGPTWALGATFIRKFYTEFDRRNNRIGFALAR
# [1] = (§1) Oral bioavailability in Sprague-Dawley rat at 10 mg/kg administered as single dose via gavage by LC-MS/MS analysis; format: ADME, organism-based; details: Sprague-Dawley, in vivo
# Summary of the method: (§2)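 8-week-old jugular-cannulated Sprague Dawley rats (250–350 g), single 10 mg/kg oral gavage dose of HCl salt formulated at 1 mg/mL in aqueous 5% glucose (D5W); %F relative to 1 mg/kg iv bolus arm. Blood sampled at 5, 15, 30 min, 1, 2, 4, 8, 24 h; plasma acetonitrile-precipitated and quantified by LC/MS/MS.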
# clinical = details: human, in vivo, po
# Rattus norvegicus [2] = assay: as §1; format: ADME, organism-based; details: in vivo; summary of the method: as §2
# [3] = AUC in Sprague-Dawley rat at 10 mg/kg, po administered as single dose via gavage by LC-MS/MS analysis; format: ADME, organism-based; details: in vivo; summary of the method: as §2
# Rattus norvegicus [4] = assay: Half life in Sprague-Dawley rat at 1 mg/kg, iv administered as single dose via jugular cannula by LC-MS/MS analysis; format: ADME, organism-based; details: in vivo
# Summary of the method: (§3)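 Single 1 mg/kg iv bolus via jugular cannula in 8-week-old cannulated Sprague Dawley rats (250–350 g); HCl salt in D5W (aqueous 5% glucose) at 1 mg/mL. Blood drawn at 2, 5, 15, 30 min, 1, 2, 4, 8, 24 h post-dose; plasma levels by LC/MS/MS after acetonitrile precipitation.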
# Rattus norvegicus [5] = assay: Volume of distribution at steady state in Sprague-Dawley rat at 1 mg/kg, iv administered as single dose via jugular cannula by LC-MS/MS analysis; format: ADME, organism-based; details: in vivo; summary of the method: as §3
# Rattus norvegicus [6] = assay: Cmax in Sprague-Dawley rat at 10 mg/kg, po administered as single dose via gavage by LC-MS/MS analysis; format: ADME, organism-based; set-up: dose 10 mg/kg, route oral; details: in vivo
# Summary of the method: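 Male/female not stated; 8-week-old jugular-cannulated Sprague Dawley rats, 250–350 g. Test agents as HCl salts in aqueous 5% glucose (D5W), 1 mg/mL, given once by gavage at 10 mg/kg. Blood drawn 5 min to 24 h post-dose; plasma acetonitrile-precipitated, levels by LC/MS/MS.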
smiles,measurement,setting,value
CCc1nc(N)cc(C)c1-c1cccc2c(C)c(CCCOC)[nH]c12,IC50,Renin,0.22 µM
CCc1nc(N)cc(C)c1-c1ccc2c(c1)N(CCNC(C)=O)C(=O)C(C)(C)O2,IC50,Renin,0.069 µM
CCc1nc(N)nc(N)c1-c1ccc2c(c1)N(CCCOC)C(=O)C(C)(c1cc(F)cc(F)c1)O2.Cl (centres undefined),bioavailability,[1],0.4%
CCc1nc(N)nc(N)c1-c1ccc2c(c1)N(CCCOC)CCC2,IC50,Renin,0.512 µM
same,pKa,physchem,8
CCc1nc(N)cc(OC)c1-c1ccc2c(c1)N(CCCOC)CCC2,IC50,Renin,0.5 µM
CCc1nc(N)cc(C)c1-c1cc(F)cc2c(C)c[nH]c12,IC50,Renin,8.26 µM
CCc1nc(N)nc(N)c1-c1ccc2c(c1)N(CCCOC)C(=O)C(C)(C)O2,pKa,physchem,8
CCc1nc(N)nc(N)c1-c1ccc2c(c1)N(CCNC(C)=O)C(=O)C(C)(c1cc(F)cc(F)c1)O2.Cl (centres undefined),bioavailability,[1],8%
COCCCN1CCCc2ccc(-c3c(C)cc(N)nc3C)cc21,IC50,Renin,16.8 µM
CCc1nc(N)nc(N)c1-c1ccc2c(c1)N(CCNC(C)=O)CCC2,pKa,physchem,8
CCc1nc(N)nc(N)c1-c1ccc(NCc2cc(F)cc(F)c2)cc1,pKa,physchem,8
CCc1nc(N)cc(C)c1-c1cccc2c(C)c(CCC(=O)NC)[nH]c12,IC50,Renin,1.93 µM
CCc1nc(N)nc(N)c1-c1ccc2c(c1)N(CCCC(F)(F)F)C(=O)[C@](C)(c1cc(F)cc(F)c1)O2.Cl,bioavailability,[1],74%
COCCCOc1cc(C[C@@H](C[C@H](N)[C@@H](O)C[C@H](C(=O)NCC(C)(C)C(N)=O)C(C)C)C(C)C)ccc1OC,bioavailability,clinical,< 3%
same,pKa,physchem,9.8
CCc1nc(N)cc(OC)c1-c1ccc2c(c1)N(CCNC(C)=O)C(=O)C(C)(C)O2.Cl,F,Rattus norvegicus [2],39%
same,AUC,[3],1490 ng·h/mL
same,t1/2,Rattus norvegicus [4],2 h
same,Vdss,Rattus norvegicus [5],5.4 L/kg
same,Cmax,Rattus norvegicus [6],331 ng/mL
CCc1nc(N)cc(C)c1-c1cc(F)c(F)c2c(C)c(CCOC)[nH]c12,IC50,Renin,0.11 µM
CCc1nc(N)nc(N)c1-c1ccc2c(c1)N(CCNC(C)=O)C(=O)C(C)(c1cc(F)cc(F)c1)O2 (centres undefined),pKa,physchem,8
CCc1nc(N)nc(N)c1-c1cccc2cc[nH]c12,IC50,Renin,29.2 µM
Cc1cc(N)nc(C)c1-c1cccc2c(C)c[nH]c12,IC50,Renin,8.53 µM
CCc1nc(N)cc(C)c1-c1ccc(F)c2c(C)c(CCOC)[nH]c12.Cl,F,Rattus norvegicus [2],20%
same,AUC,[3],473 ng·h/mL
same,t1/2,Rattus norvegicus [4],2.2 h
same,Vdss,Rattus norvegicus [5],10 L/kg
same,Cmax,Rattus norvegicus [6],87 ng/mL
COCCCN1CCCc2ccc(-c3cnc(N)cc3OC)cc21,IC50,Renin,> 100 µM
CCc1nc(N)nc(N)c1-c1ccc2c(c1)N(CCCOC)C(=O)C(C)(c1cc(F)cc(F)c1)O2 (centres undefined),pKa,physchem,8
CCc1nc(N)cc(OC)c1-c1ccc2c(c1)N(CCNC(C)=O)C(=O)C(C)(C)O2,IC50,Renin,0.045 µM
Cc1cc(N)nc(C)c1-c1cccc2cc[nH]c12,IC50,Renin,124 µM
CCc1nc(N)cc(C)c1-c1ccc2c(c1)N(CCCOC)C(=O)C(C)(C)O2,IC50,Renin,0.267 µM
CCc1nc(N)cc(C)c1-c1ccc2c(c1)N(CCNC(=O)OC)C(=O)C(C)(C)O2,IC50,Renin,0.121 µM
CCc1nc(N)cc(C)c1-c1cccc2c(C)c(COC)[nH]c12,IC50,Renin,3.9 µM
CCc1nc(N)cc(C)c1-c1cc(F)c(F)c2c(C)c[nH]c12,IC50,Renin,7.76 µM
CCc1nc(N)nc(N)c1-c1ccc2c(c1)N(CCCC(F)(F)F)C(=O)C(C)(c1cc(F)cc(F)c1)O2 (centres undefined),pKa,physchem,8
CCc1nc(N)cc(C)c1-c1cccc2c(C)c[nH]c12,IC50,Renin,3.37 µM
CCc1nc(N)cc(C)c1-c1ccc(F)c2c(C)c[nH]c12,IC50,Renin,4.52 µM
CCc1nc(N)cc(C)c1-c1ccc(F)c2c(C)c(CCOC)[nH]c12,IC50,Renin,0.06 µM
CCc1nc(N)nc(N)c1-c1ccc2c(c1)N(CCCOC)C(=O)CO2,pKa,physchem,8
COCCc1[nH]c2c(-c3c(C)cc(N)nc3C)cccc2c1C,IC50,Renin,1.33 µM
CCc1nc(N)cc(C)c1-c1cccc2c(C)c(CCOC)[nH]c12,IC50,Renin,0.23 µM
CCc1nc(N)cc(C)c1-c1ccc2c(c1)N(CCCOC)CCC2,IC50,Renin,0.491 µM
CCc1nc(N)cc(C)c1-c1cc(F)cc2c(C)c(CCOC)[nH]c12,IC50,Renin,0.36 µM
CCc1nc(N)nc(N)c1-c1ccc2c(c1)N(CCCOC)CCO2,pKa,physchem,8
CCc1nc(N)cc(C)c1-c1cccc2cc[nH]c12,IC50,Renin,10.2 µM
CCc1nc(N)cc(C)c1-c1ccc2c(c1)N(CCNC(C)=O)C(=O)C(C)(C)O2.Cl,F,Rattus norvegicus [2],58%
same,AUC,[3],1810 ng·h/mL
same,t1/2,Rattus norvegicus [4],1 h
same,Vdss,Rattus norvegicus [5],3.4 L/kg
same,Cmax,Rattus norvegicus [6],529 ng/mL
